According to ChEMBL document CHEMBL1641445, “Synthesis, antiprotozoal, antimicrobial, β-hematin inhibition, cytotoxicity and methemoglobin (MetHb) formation activities of bis(8-aminoquinolines)” (Bioorg Med Chem, 2011):
Activity calls are given as the source filed them. No cut-off for these calls is given here.

Legend:
[1] = test system: Cryptococcus neoformans; assay: Antifungal activity against Cryptococcus neoformans ATCC 90113; assay type: functional, organism-based
[2] = test system: Plasmodium berghei; assay: Antimalarial activity against Plasmodium berghei infected in mouse assessed as complete elimination of malaria parasites from animals at 25 mg/kg, po qd for 4 days measured up to 60 days; assay type: functional, organism-based; set-up: dose 25 mg/kg
How it was run: (§1)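 Rodent P. berghei (sensitive strain) blood-schizontocidal model, 6 mice per group. Compounds were given orally once daily for 4 days at 10, 25, 50 or 100 mg/kg/day. Cure meant complete parasite elimination with survival to day D+60.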

[3] = test system: Mycobacterium intracellulare; assay: Antibacterial activity against Mycobacterium intracellular ATCC 23068 at 20 ug/ml by CLSI method; assay type: functional, organism-based
[4] = test system: Plasmodium berghei; assay: Antimalarial activity against Plasmodium berghei infected in mouse assessed as negative parasitemia level at 10 mg/kg, po qd for 4 days measured up to 7 days; assay type: functional, organism-based; set-up: dose 10 mg/kg
How it was run: (§2)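 Mice infected with P. berghei (sensitive strain), 6 per group, dosed orally at 10–100 mg/kg/day × 4. Suppression meant negative parasitemia in all treated animals up to D+7. Survivors were counted at D+60.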

[5] = test system: Staphylococcus aureus; assay: Antibacterial activity against methicillin-resistant Staphylococcus aureus ATCC 43300 by CLSI method; assay type: functional, organism-based
How it was run: (§3)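 Broth dilution method (NCCLS M7-A5). […] MIC is the lowest concentration allowing no detectable growth. MBC is the lowest concentration killing the organism. Highest test concentration was 20 µg/mL.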

[6] = test system: Plasmodium falciparum; assay: Antimalarial activity against chloroquine-resistant Plasmodium falciparum W2 by LDH assay; assay type: functional, organism-based; conditions: Plasmodium falciparum, W2; read-out: IC50
How it was run: (§4)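 Antiplasmodial activity was measured in vitro against P. falciparum blood-stage cultures. Read-out was parasite lactate dehydrogenase (LDH) activity, with IC50 values expressed in µg/mL. The same protocol was used for the D6 and W2 strains.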

[7] = test system: Plasmodium berghei; assay: Antimalarial activity against Plasmodium berghei infected in mouse assessed as complete elimination of malaria parasites from animals at 100 mg/kg, po qd for 4 days measured up to 60 days; assay type: functional, organism-based; set-up: dose 100 mg/kg; how it was run: as §1
[8] = test system: Aspergillus fumigatus; assay: Antifungal activity against Aspergillus fumigatus ATCC 90906 at 20 ug/ml; assay type: functional, organism-based
[9] = Inhibition of beta-hematin formation; assay type: functional
[10] = test system: Vero; assay: Cytotoxicity against african green monkey Vero cells up to 10 ug/ml by neutral red assay; assay type: cell-based; conditions: chlorocebus sabaeus
How it was run: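 Vero (monkey kidney) cells were exposed up to a highest concentration of 10 µg/mL. Viability was read by neutral red uptake.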

[11] = test system: Pichia kudriavzevii; assay: Antifungal activity against Candida krusei at 20 ug/ml; assay type: functional, organism-based
[12] = test system: Staphylococcus aureus; assay: Antibacterial activity against Staphylococcus aureus by CLSI method; assay type: functional, organism-based
[13] = test system: Candida albicans; assay: Antifungal activity against Candida albicans ATCC 90028 at 20 ug/ml; assay type: functional, organism-based
[14] = test system: Plasmodium berghei; assay: Antimalarial activity against Plasmodium berghei infected in mouse assessed as complete elimination of malaria parasites from animals at 50 mg/kg, po qd for 4 days measured up to 60 days; assay type: functional, organism-based; set-up: dose 50 mg/kg; how it was run: as §1
[15] = test system: Mycobacterium intracellulare; assay: Antibacterial activity against Mycobacterium intracellular ATCC 23068 by CLSI method; assay type: functional, organism-based
[16] = test system: Leishmania donovani; assay: Antileishmanial activity against promastigotes of Leishmania donovani by alamar blue assay; assay type: functional, organism-based; conditions: Leishmania donovani; for IC50: read-out: IC50
[17] = test system: Nakaseomyces glabratus; assay: Antifungal activity against Candida glabrata at 20 ug/ml; assay type: functional, organism-based
[18] = test system: Candida albicans; assay: Antifungal activity against Candida albicans ATCC 90028; assay type: functional, organism-based
[19] = Hematotoxicity against RBC assessed as formation of methemoglobin at 20 ug/ml relative to control; assay type: cell-based; conditions: erythrocyte
How it was run: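 Metabolism-linked methemoglobin toxicity in vitro. Percent MetHb formation was determined at 20 µg/mL of compound relative to vehicle control.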

[20] = test system: Plasmodium falciparum; assay: Antimalarial activity against chloroquine-sensitive Plasmodium falciparum D6 by LDH assay; assay type: functional, organism-based; conditions: Plasmodium falciparum, D6; read-out: IC50; how it was run: as §4
[21] = test system: Plasmodium berghei; assay: Antimalarial activity against Plasmodium berghei infected in mouse assessed as negative parasitemia level at 100 mg/kg, po qd for 4 days measured up to 7 days; assay type: functional, organism-based; set-up: dose 100 mg/kg; how it was run: as §2
[22] = test system: Cryptococcus neoformans; assay: Antifungal activity against Cryptococcus neoformans ATCC 90113 at 20 ug/ml; assay type: functional, organism-based
[23] = test system: Staphylococcus aureus; assay: Antibacterial activity against methicillin-resistant Staphylococcus aureus ATCC 43300 at 20 ug/ml by CLSI method; assay type: functional, organism-based; how it was run: as §3

COc1cc(NC(C)CCCNC(=O)N[C@H](CCCN)C(=O)NCCCC(C)Nc2cc(OC)cc3ccc(C(C)(C)C)nc23)c2nc(C(C)(C)C)ccc2c1.Cl (stereo partly specified)
IC50 [1]: 9.97 µg/mL
MFC [1]: 20 µg/mL
Activity [2]: Active
MBC [3]: inactive
Activity [4]: Active
IC50 [5]: 1.78 µg/mL
MBC [5]: 5 µg/mL
MIC [5]: 5 µg/mL
IC50 [6]: 0.3 µg/mL
Activity [7]: Active
Activity [8]: inactive
IC50 [9]: 10.8 µM
Activity [10]: Non-toxic
Activity [11]: inactive
IC50 [12]: 2.73 µg/mL
MBC [12]: 5 µg/mL
MIC [12]: 5 µg/mL
MFC [13]: inactive
MIC [13]: inactive
Activity [14]: Active
IC50 [15]: 10 µg/mL
MIC [15]: 20 µg/mL
IC90 [16]: 34 µg/mL
IC50 [16]: 20 µg/mL
Activity [17]: inactive
IC50 [18]: > 20 µg/mL
Methemoglobin formation [19]: 2.3%

COc1cc(NC(C)CCCNCOC(=O)NCCCC(C)Nc2cc(OC)cc3cccnc23)c2ncccc2c1.Cl.Cl (stereo unspecified)
IC50 [20]: 2.6 µg/mL
Activity [21]: Active
IC50 [1]: 4.5 µg/mL
MFC [1]: 5 µg/mL
MIC [1]: 5 µg/mL
Activity [8]: inactive
IC50 [9]: 101 µM
Activity [10]: Non-toxic
Activity [11]: inactive
IC50 [13]: Not Active
MFC [13]: inactive
MIC [13]: inactive
IC90 [16]: 38 µg/mL
IC50 [16]: 20 µg/mL
Activity [17]: inactive
Methemoglobin formation [19]: 5.3%

COc1cc(NC(C)CCCNC(=S)NCCCC(C)Nc2cc(OC)cc3cccnc23)c2ncccc2c1.Cl.Cl (stereo unspecified)
IC50 [20]: 2.3 µg/mL
IC50 [1]: 15 µg/mL
IC50 [5]: 3 µg/mL
MBC [5]: 10 µg/mL
MIC [5]: 5 µg/mL
IC50 [6]: 2.4 µg/mL
Activity [8]: inactive
IC50 [9]: > 1000 µM
Activity [10]: Non-toxic
Activity [11]: inactive
MFC [22]: inactive
MIC [22]: inactive
MFC [13]: inactive
IC50 [15]: 4.5 µg/mL
IC90 [16]: 20 µg/mL
IC50 [16]: 4 µg/mL
Activity [17]: inactive
IC50 [18]: 10 µg/mL
Methemoglobin formation [19]: 3.7%

COc1cc(NC(C)CCCNCCNCCNCCCC(C)Nc2cc(OC)cc3cccnc23)c2ncccc2c1.Cl.Cl (stereo unspecified)
IC50 [20]: 2.6 µg/mL
IC50 [1]: 15 µg/mL
MFC [1]: 20 µg/mL
MIC [1]: 20 µg/mL
Activity [2]: Active
Activity [4]: Active
IC50 [6]: 1.5 µg/mL
Activity [7]: Active
Activity [8]: inactive
IC50 [23]: Not Active
MBC [23]: inactive
MIC [23]: inactive
IC50 [9]: 180 µM
Activity [10]: Non-toxic
Activity [11]: inactive
IC50 [13]: Not Active
MFC [13]: inactive
MIC [13]: inactive
Activity [14]: Active
IC50 [15]: 10 µg/mL
MBC [15]: 20 µg/mL
MIC [15]: 20 µg/mL
IC90 [16]: 27 µg/mL
Activity [17]: inactive
Methemoglobin formation [19]: 8.4%

COc1cc(NC(C)CCCNC(=O)CC[C@H](N)C(=O)NCCCC(C)Nc2cc(OC)cc3cccnc23)c2ncccc2c1.Cl (stereo partly specified)
IC50 [1]: 15 µg/mL
MFC [1]: 20 µg/mL
MIC [1]: 20 µg/mL
Activity [2]: Active
MBC [3]: inactive
Activity [4]: Active
IC50 [5]: 15 µg/mL
MIC [5]: 20 µg/mL
Activity [7]: Active
Activity [8]: inactive
MBC [23]: inactive
IC50 [9]: 85 µM
Activity [10]: Non-toxic
Activity [11]: inactive
IC50 [13]: Not Active
MFC [13]: inactive
MIC [13]: inactive
Activity [14]: Active
IC50 [15]: 15 µg/mL
MIC [15]: 20 µg/mL
IC90 [16]: 35 µg/mL
IC50 [16]: 16 µg/mL
Activity [17]: inactive
Methemoglobin formation [19]: 13.35%
